What was measured:
[1] = test system: THP-1 cells; experiment: Calcium mobilization in THP-1 cells; assay type: cell-based; details: THP-1; Fig. 7C
Outline: (§1)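 Peripheral blood monocytes (kit-isolated from PBMC, CD14-checked) or THP-1 cells at 10^7/mL were loaded with 5 µM Indo-1-AM for 7 min at 37 °C, then held 10 min at RT and washed in cold PBS. Cells were run at 2×10^6/mL in KRP (PBS, 1.5 mM CaCl2, 1.5 mM MgSO4). After baseline they got a first stimulus, then a second. Flow cytometry used 351 nm excitation and the 405:485 nm ratio, gating live cells. Three independent experiments.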

[2] = test system: CXCR2; experiment: CXCR2 surface expression on monocytes; assay type: cell-based, human; details: Supporting information Fig. 2
[3] = test system: monocytes; experiment: Migration of monocytes, 24-well Transwell; assay type: cell-based, human; details: LL-37 5 µM, CXCL1 50 nM, WKYMVm 5 µM, ATP 50 µM, BzATP 50 µM; 90 min, 37°C; Fig. 7F
Outline: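 CFSE-labelled monocytes or THP-1 cells (5 µM, 5 min RT) at 2×10^6/mL in phenol-red-free RPMI 1640 with 1% FBS went in the Transwell upper chamber (3-µm pores). Stimuli in the lower chamber included CXCL1 50 nM, WKYMVm 5 µM and ATP/BzATP 50 µM. Cells were used with or without 20 min preincubation with 10 µM CXCR2 antagonist. Incubation at 37 °C lasted 90 min for monocytes and 2 h for THP-1. Lower-well cells were read at 495 nm against a standard curve, in quadruplicate.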

[4] = test system: neutrophils; experiment: Calcium mobilization of neutrophils; assay type: cell-based, human; details: ATP 5 µM; for [Ca2+]i time of decline to baseline: fMLF 100 nM, CXCL8 10 nM, Fig. 3A
[5] = test system: CXCR1; experiment: CXCR1 surface expression on neutrophils, flow cytometry; assay type: cell-based, human; details: 3h; for CXCR1 down-regulation at higher dose: 50 nM; for CXCR1 surface expression, chemokine treated: 1 nM, 5 nM, 10 nM (50 nM), Fig. 2E-G
Outline: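 Human blood neutrophils were isolated by dextran sedimentation and Ficoll (>95% CD16+) and held at 5×10^6/mL in RPMI 1640 with 1% FBS. They were treated 3h with a dose series (test peptide 1–10 µM; chemokines 1, 5, 10, 50 nM) or with 5 µM for 0.5–3h. Cells were blocked in 10% human serum and stained with anti-CXCR1-APC/anti-CXCR2-FITC or anti-P2X7-FITC, plus anti-CD16. Read-out was flow cytometry GMFI.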

[6] = test system: CXCR2; experiment: CXCR2 surface expression on neutrophils, flow cytometry; assay type: cell-based, human; details: 3h; for CXCR2 surface expression, chemokine treated: 1 nM, 5 nM, 10 nM (50 nM), Fig. 2E-G
[7] = test system: CXCR2; experiment: Confocal analysis of CXCR2 internalization in neutrophils; assay type: cell-based, human; details: 37°C
Outline: (§2)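 Neutrophils came from citrated donor blood by dextran sedimentation and Ficoll gradient. […] Cells were fixed in 2% paraformaldehyde, permeabilised with saponin and blocked with human serum. Anti-CXCR1 or anti-CXCR2 mAb (4°C), then Alexa 488 anti-mouse IgG, DAPI mount, confocal imaging; three independent experiments.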

[8] = test system: CXCR2; details: ref [33], [34]; cited from earlier work
[9] = test system: CXCR2 transfected HEK293 cells; experiment: Secondary necrosis of CXCR2 transfected HEK293 cells; assay type: cell-based; details: Supporting information Fig. 4
[10] = test system: CXCR1; experiment: Confocal analysis of CXCR1 internalization in neutrophils; assay type: cell-based, human; details: 37°C
Outline: as §2

[11] = test system: CXCR1 transfected HEK293 cells; experiment: Secondary necrosis of CXCR1 transfected HEK293 cells; assay type: cell-based; details: Supporting information Fig. 4
[12] = test system: CXCR2; experiment: Calcium mobilization in HEK293/CXCR2 cells; assay type: cell-based, human; details: Indo-1; Fig. 7A-B
Outline: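 They were washed in cold PBS, pelleted at 200 × g for 10 min at 4 °C, and resuspended in PBS with Ca/Mg. […] [Ca2+]i was read as the 405:485 nm ratio by flow cytometry, gating on living cells.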

[13] = test system: 125I-CXCL8 specific binding sites on neutrophils (CXCR1/2); experiment: Competition with 125I-CXCL8 for binding to neutrophils; parameters: species or system human; details: 1.25 nM 125I-CXCL8, 2h on ice, triplicate, dose-dependent, Fig. 5B
[14] = test system: CXCR1; experiment: Calcium mobilization in HEK293/CXCR1 cells; assay type: cell-based, human; details: Indo-1; Fig. 7A-B
Outline: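 CXCR1-transfected HEK293 cells were loaded with 5 µM Indo-1-AM in 5 µM pluronic F-127/PBS for 30 min at RT. They were washed in cold PBS, spun at 200 × g for 10 min at 4 °C and suspended in PBS with calcium and magnesium. Stimulation followed baseline recording. Flow cytometric [Ca2+]i was read as the 405:485 nm emission ratio with 351 nm excitation. Three independent experiments.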

[15] = test system: neutrophils; experiment: Cross-desensitization of calcium mobilization of neutrophils; assay type: cell-based, human; details: for cross-desensitization of response to fMLF by LL-37, CXCL7, CXCL1: data not shown
[16] = test system: CXCR1; details: ref [33], [34]; cited from earlier work
[17] = test system: P2X7; details: P2X7 receptor blockers; monocytes; ref [14]; cited from earlier work
[18] = test system: monocytes; experiment: Calcium mobilization in monocytes; assay type: cell-based, human; details: ATP or WKYMVm first, then LL-37; Fig. 7D
Outline: as §1

[19] = fMLF 50 nM, 100 nM, 200 nM, Fig. 2A
[20] = CXCL7 50 nM or CXCL1 50 nM, 60 min, data not shown
[21] = LL-37 5 µM or CXCL8 50 nM, 1 h, Fig. 8
[22] = ATP 30 µM, 300 µM, 3000 µM, Fig. 2C

**Q.** For Nc1ncnc2c1ncn2[C@@H]1O[C@H](COP(=O)(O)OP(=O)(O)OP(=O)(O)O)[C@@H](OC(=O)c2ccc(C(=O)c3ccccc3)cc2)[C@H]1O [BzATP], which “block of LL-37 induced calcium mobilization by ATP / BzATP” value [1] is on record?
**A.** not BzATP was able to partially block

**Q.** And the “CXCR2 down-regulation on monocytes” value [2]?
**A.** but not ATP or BzATP, all down-regulate CXCR2

**Q.** What about the “stimulation of migration of monocytes” value [3] of the same molecule?
**A.** only LL-37 stimulated migration of monocytes

**Q.** Which “[Ca2+]i time of decline to baseline” value [4] does the source give for fMLF [reference compound] here?
**A.** ≤ 200 s

**Q.** What about the CXCR1 surface expression [5, 19] of the same molecule?
**A.** caused down-regulation of both CXCR2 and CXCR1 expression with similar kinetics

**Q.** And the CXCR2 surface expression [6, 19]?
**A.** caused down-regulation of both CXCR2 and CXCR1 expression with similar kinetics

**Q.** Which “CXCR2 translocation (internalization)” value [7, 20] does the source give for “CXCL1: recombinant human chemokine, predominantly CXCR2 specific” here?
**A.** caused only CXCR2 receptor translocation to the cytoplasm

**Q.** And the “affinity for CXCR2” value [8]?
**A.** high affinity

**Q.** And the “generation of secondary necrotic cells, HEK293/CXCR2” value [9]?
**A.** not with CXCL1

**Q.** What about the “CXCR1 translocation (internalization)” value [10, 20] of the same molecule?
**A.** caused only CXCR2 receptor translocation to the cytoplasm

**Q.** What about the “generation of secondary necrotic cells, HEK293/CXCR1” value [11] of the same molecule?
**A.** not with CXCL1

**Q.** What about the “CXCR1 down-regulation at higher dose” value [5] of the same molecule?
**A.** down-regulate CXCR1 at higher doses

**Q.** And the “CXCR1 surface expression, chemokine treated” value [5]?
**A.** down-regulated CXCR2 but not CXCR1

**Q.** And the “calcium mobilization in CXCR2 transfected HEK293 cells” value [12]?
**A.** weak but similar patterns of calcium mobilization

**Q.** And the “maximum competition of 125I-CXCL8 binding” value ([13]; 2×10^6 cells)?
**A.** around 50%

**Q.** What about the “displacement of 125I-CXCL8” value [13] of the same molecule?
**A.** partly displace

**Q.** What about the “CXCR2 surface expression, chemokine treated” value [6] of the same molecule?
**A.** down-regulated CXCR2 but not CXCR1 in a limited dose-dependent manner

**Q.** What about the “CXCR2 down-regulation on monocytes” value [2] of the same molecule?
**A.** down-regulate CXCR2

**Q.** And the “calcium mobilization in CXCR1 transfected HEK293 cells” value [14]?
**A.** only CXCL8 gave a response

**Q.** And the “stimulation of migration of monocytes” value [3]?
**A.** only LL-37 stimulated migration of monocytes

**Q.** What about the “cross-desensitization of response to fMLF by LL-37, CXCL7, CXCL1” value [15] of the same molecule?
**A.** do not cross-sensitize fMLF stimulation

**Q.** With CXCL3: CXC chemokine as the molecule, how does the “affinity for CXCR2” value [8] read?
**A.** high affinity

**Q.** What does the source list for “CXCL8: recombinant human chemokine that binds both CXCR1/2”?
**A.** CXCR2 translocation (internalization) [7, 21]: translocation of both CXCR1 and CXCR2 to the cytoplasm; affinity for CXCR2 [8]: high affinity; affinity for CXCR1 [16]: high affinity; CXCR1 translocation (internalization) [10, 21]: translocation of both CXCR1 and CXCR2 to the cytoplasm; [Ca2+]i time of decline to baseline [4]: less than 100 s; CXCR1 surface expression, chemokine treated [5]: significantly down-regulated both CXCR1 and CXCR2; calcium mobilization in CXCR2 transfected HEK293 cells [12]: weak but similar patterns of calcium mobilization; CXCR2 surface expression, chemokine treated [6]: significantly down-regulated both CXCR1 and CXCR2; CXCR2 down-regulation on monocytes [2]: down-regulate CXCR2; calcium mobilization in CXCR1 transfected HEK293 cells [14]: gave a response; cross-desensitization of response to CXCL1 ([15]; CXCL8 10 nM first, CXCL1 10 nM 160 s later, Fig. 4C): completely blocked; cross-desensitization of response to CXCL7 ([15]; CXCL8 10 nM first, CXCL7 10 nM 160 s later, Fig. 4B): completely blocked; cross-desensitization of response to LL-37 ([15]; CXCL8 10 nM first, LL-37 5 µM 160 s later, Fig. 4A): completely blocked; cross-desensitization of response to fMLF ([15]; CXCL8 10 nM first, fMLF 100 nM 160 s later, Fig. 4D): failed to cross-sensitize fMLF stimulation

**Q.** With CXCL6: CXC chemokine as the molecule, how does the “affinity for CXCR2” value [8] read?
**A.** high affinity

**Q.** What about the “affinity for CXCR1” value [16] of the same molecule?
**A.** high affinity

**Q.** For Nc1ncnc2c1ncn2[C@@H](C=O)O[C@@H](C=O)COP(=O)(O)OP(=O)(O)OP(=O)(O)O [oxATP], which “block of LL-37-induced release of IL-1β” value [17] is on record?
**A.** did not completely block the release of IL-1β

**Q.** Which “affinity for CXCR2” value [8] does the source give for CXCL5: CXC chemokine here?
**A.** high affinity

**Q.** With CXCL2: CXC chemokine as the molecule, how does the “affinity for CXCR2” value [8] read?
**A.** high affinity

**Q.** With Nc1ncnc2c1ncn2[C@@H]1O[C@H](COP(=O)(O)OP(=O)(O)OP(=O)(O)O)[C@@H](O)[C@H]1O [ATP, reference compound] as the molecule, how does the “cross-block of LL-37 stimulated calcium mobilization in monocytes” value [18] read?
**A.** neither ATP nor WKYMVm cross-block LL-37 stimulated calcium mobilization

**Q.** And the “[Ca2+]i time of decline to baseline” value [4]?
**A.** ≤ 200 s

**Q.** What about the “calcium flux response in the absence of extracellular Ca2+” value ([4]; PBS without calcium and magnesium, LL-37 5 µM, WKYMVm 5 µM, Fig. 3C) of the same molecule?
**A.** only the WKYMVm peptide is capable of generating a calcium flux response

**Q.** What about the CXCR1 surface expression [5, 22] of the same molecule?
**A.** no down-regulation of either CXCR1 or CXCR2

**Q.** What about the CXCR2 surface expression [6, 22] of the same molecule?
**A.** no down-regulation of either CXCR1 or CXCR2

**Q.** And the “block of LL-37 induced calcium mobilization by ATP / BzATP” value [1]?
**A.** able to partially block

**Q.** And the “CXCR2 down-regulation on monocytes” value [2]?
**A.** but not ATP or BzATP, all down-regulate CXCR2

**Q.** What about the “stimulation of migration of monocytes” value [3] of the same molecule?
**A.** only LL-37 stimulated migration of monocytes

**Q.** And the “cross-desensitization of LL-37 response by ATP” value ([15]; ATP first, then LL-37, Supporting information Fig. 3A-B)?
**A.** unable to block calcium mobilization stimulated by LL-37 in neutrophils

**Q.** For CN([C@@H](Cc1ccc(OS(=O)(=O)c2cccc3cnccc23)cc1)C(=O)N1CCN(c2ccccc2)CC1)S(=O)(=O)c1cccc2cnccc12 [KN62], which “block of LL-37-induced release of IL-1β” value [17] is on record?
**A.** did not completely block the release of IL-1β

B1: CXCL7: recombinant human chemokine, rather CXCR2 specific (protein, UniProt P02775 59-128, looked up)
Neutrophil-activating peptide …: AELRCMCIKTTSGIHPKNIQSLEVIGKGTHCNQVEVIATLKDGRKICLDPDAPRIKKIVQKKLAGDESAD
modifications: Neutrophil-activating peptide 2
**Q.** Which “CXCR2 translocation (internalization)” value [7, 20] does the source give for B1 here?
**A.** caused only CXCR2 receptor translocation to the cytoplasm

**Q.** And the “affinity for CXCR2” value [8]?
**A.** high affinity

**Q.** What about the “CXCR1 translocation (internalization)” value [10, 20] of the same molecule?
**A.** caused only CXCR2 receptor translocation to the cytoplasm

**Q.** And the “CXCR1 down-regulation at higher dose” value [5]?
**A.** down-regulate CXCR1 at higher doses

**Q.** What about the “CXCR1 surface expression, chemokine treated” value [5] of the same molecule?
**A.** less discriminatory towards CXCR2 compared to LL-37

**Q.** And the “cross-desensitization of response to fMLF by LL-37, CXCL7, CXCL1” value [15]?
**A.** do not cross-sensitize fMLF stimulation
